In ChEMBL document CHEMBL1255376, “Comparative surveillance study of telavancin activity against recently collected gram-positive clinical isolates from across the United States” (2008):
≈ marks a conversion by molar mass, not a printed value.

Key:
[1] = Antibacterial activity against Streptococcus sp. Group C clinical isolate by broth microdilution method; assay type: functional
How it was run: (§1)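 MIC by CLSI broth microdilution in frozen microtiter trays holding serial dilutions of each agent, prepared from standard laboratory powders. E. faecalis ATCC 29212 and ATCC 51299, S. aureus ATCC 29213 and S. pneumoniae ATCC 49619 run in parallel as quality-control strains. Comparator susceptibility interpreted with CLSI breakpoints.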

Staphylococcus aureus [2] = assay: Antibacterial activity against daptomycin-nonsusceptible Staphylococcus aureus isolate 1285404 by broth microdilution method
Staphylococcus simulans = assay: Antibacterial activity against methicillin-resistant coagulase-negative Staphylococcus simulans clinical isolate by broth microdilution method; assay type: functional
How it was run: (§2)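 MICs by CLSI broth microdilution in frozen trays pre-loaded with serial dilutions of each agent. Quality-control strains run in parallel: E. faecalis ATCC 29212 and ATCC 51299, S. aureus ATCC 29213, S. pneumoniae ATCC 49619. Comparator susceptibility categories follow CLSI breakpoints. Methicillin resistance in staphylococci assigned from the oxacillin MIC.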

Staphylococcus xylosus = assay: Antibacterial activity against methicillin-susceptible coagulase-negative Staphylococcus xylosus clinical isolate by broth microdilution method; assay type: functional; how it was run: as §2
[3] = Antibacterial activity against Streptococcus sp. Group G clinical isolate by broth microdilution method; assay type: functional; how it was run: as §1
Staphylococcus hominis [4] = assay: Antibacterial activity against methicillin-susceptible coagulase-negative Staphylococcus hominis clinical isolate by broth microdilution method; assay type: functional; how it was run: as §2
Streptococcus mitis = assay: Antibacterial activity against Streptococcus mitis clinical isolate by broth microdilution method; assay type: functional; how it was run: as §1
Staphylococcus capitis [5] = assay: Antibacterial activity against methicillin-resistant coagulase-negative Staphylococcus capitis clinical isolate by broth microdilution method; assay type: functional; how it was run: as §2
Enterococcus faecalis [6] = assay: Antibacterial activity against vancomycin- and teichoplanin-nonsusceptible Enterococcus faecalis clinical isolate by broth microdilution method; assay type: functional; how it was run: as §2
Mammaliicoccus sciuri [7] = assay: Antibacterial activity against methicillin-resistant coagulase-negative Staphylococcus sciuri clinical isolate by broth microdilution method; assay type: functional; how it was run: as §2
Mammaliicoccus sciuri [8] = assay: Antibacterial activity against methicillin-susceptible coagulase-negative Staphylococcus sciuri clinical isolate by broth microdilution method; assay type: functional; how it was run: as §2
Enterococcus faecium = assay: Antibacterial activity against vancomycin-resistant and teichoplanin-susceptible Enterococcus faecium clinical isolate by broth microdilution method; assay type: functional; how it was run: as §2
[9] = system: Staphylococcus haemolyticus; assay: Antibacterial activity against methicillin-susceptible coagulase-negative Staphylococcus haemolyticus clinical isolate by broth microdilution method; assay type: functional; how it was run: as §2
Streptococcus equinus = assay: Antibacterial activity against Streptococcus bovis clinical isolate by broth microdilution method; assay type: functional; how it was run: as §1
[10] = system: Staphylococcus saprophyticus; assay: Antibacterial activity against methicillin-resistant coagulase-negative Staphylococcus saprophyticus clinical isolate by broth microdilution method; assay type: functional; how it was run: as §2
Staphylococcus aureus [11] = assay: Antibacterial activity against daptomycin-nonsusceptible Staphylococcus aureus isolate 1176127 by broth microdilution method; assay type: functional; how it was run: as §2
Staphylococcus cohnii = assay: Antibacterial activity against methicillin-susceptible coagulase-negative Staphylococcus cohnii clinical isolate by broth microdilution method; assay type: functional; how it was run: as §2
Staphylococcus = assay: Antibacterial activity against methicillin-susceptible coagulase-negative unspeciated Staphylococcus clinical isolate by broth microdilution method; assay type: functional; how it was run: as §2
[12] = system: Staphylococcus epidermidis; assay: Antibacterial activity against methicillin-susceptible coagulase-negative Staphylococcus epidermidis clinical isolate by broth microdilution method; assay type: functional; how it was run: as §2
Staphylococcus warneri [13] = assay: Antibacterial activity against methicillin-resistant coagulase-negative Staphylococcus warneri clinical isolate by broth microdilution method; assay type: functional; how it was run: as §2
Staphylococcus hominis [14] = assay: Antibacterial activity against methicillin-resistant coagulase-negative Staphylococcus hominis clinical isolate by broth microdilution method; assay type: functional; how it was run: as §2
Staphylococcus warneri [15] = assay: Antibacterial activity against methicillin-susceptible coagulase-negative Staphylococcus warneri clinical isolate by broth microdilution method; assay type: functional; how it was run: as §2
Staphylococcus capitis [16] = assay: Antibacterial activity against daptomycin-nonsusceptible Staphylococcus capitis isolate 1285355 by broth microdilution method; assay type: functional; how it was run: as §1
Enterococcus faecalis [17] = assay: Antibacterial activity against vancomycin-susceptible Enterococcus faecalis clinical isolate by broth microdilution method; assay type: functional; how it was run: as §2

Structure (SMILES): CCCCCCCCCC(=O)N[C@@H](Cc1c[nH]c2ccccc12)C(=O)N[C@H](CC(N)=O)C(=O)N[C@@H](CC(=O)O)C(=O)N[C@@H]1C(=O)NCC(=O)N[C@@H](CCCN)C(=O)N[C@@H](CC(=O)O)C(=O)N[C@H](C)C(=O)N[C@@H](CC(=O)O)C(=O)NCC(=O)N[C@H](CO)C(=O)N[C@@H]([C@H](C)CC(=O)O)C(=O)N[C@@H](CC(=O)c2ccccc2N)C(=O)O[C@@H]1C
- MIC50 [1]: 0.06 µg/mL (≈ 0.037 µM)
- MIC90 [1]: 0.25 µg/mL (≈ 0.154 µM)
- MIC (Staphylococcus aureus [2]): > 1 µg/mL
- MIC50 (Staphylococcus simulans): 0.5 µg/mL (≈ 0.309 µM)
- MIC90 (Staphylococcus simulans): 1 µg/mL (≈ 0.617 µM)
- MIC50 (Staphylococcus xylosus): 0.5 µg/mL (≈ 0.309 µM)
- MIC90 (Staphylococcus xylosus): 1 µg/mL (≈ 0.617 µM)
- MIC50 [3]: 0.06 µg/mL (≈ 0.037 µM)
- MIC90 [3]: 0.25 µg/mL (≈ 0.154 µM)
- MIC50 (Staphylococcus hominis [4]): 0.5 µg/mL (≈ 0.309 µM)
- MIC90 (Staphylococcus hominis [4]): 1 µg/mL (≈ 0.617 µM)
- MIC50 (Streptococcus mitis): 0.25 µg/mL (≈ 0.154 µM)
- MIC90 (Streptococcus mitis): 1 µg/mL (≈ 0.617 µM)
- MIC50 (Staphylococcus capitis [5]): 0.5 µg/mL (≈ 0.309 µM)
- MIC90 (Staphylococcus capitis [5]): 1 µg/mL (≈ 0.617 µM)
- MIC (Enterococcus faecalis [6]): 0.5 µg/mL (≈ 0.309 µM)
- MIC50 (Enterococcus faecalis [6]): 0.5 µg/mL (≈ 0.309 µM)
- MIC90 (Enterococcus faecalis [6]): 1 µg/mL (≈ 0.617 µM)
- MIC50 (Mammaliicoccus sciuri [7]): 0.5 µg/mL (≈ 0.309 µM)
- MIC90 (Mammaliicoccus sciuri [7]): 1 µg/mL (≈ 0.617 µM)
- MIC50 (Mammaliicoccus sciuri [8]): 0.5 µg/mL (≈ 0.309 µM)
- MIC90 (Mammaliicoccus sciuri [8]): 1 µg/mL (≈ 0.617 µM)
- MIC50 (Enterococcus faecium): 2 µg/mL (≈ 1.23 µM)
- MIC90 (Enterococcus faecium): 4 µg/mL (≈ 2.47 µM)
- MIC50 [9]: 0.5 µg/mL (≈ 0.309 µM)
- MIC90 [9]: 1 µg/mL (≈ 0.617 µM)
- MIC50 (Streptococcus equinus): 0.25 µg/mL (≈ 0.154 µM)
- MIC90 (Streptococcus equinus): 1 µg/mL (≈ 0.617 µM)
- MIC50 [10]: 0.5 µg/mL (≈ 0.309 µM)
- MIC90 [10]: 1 µg/mL (≈ 0.617 µM)
- MIC (Staphylococcus aureus [11]): > 1 µg/mL
- MIC50 (Staphylococcus cohnii): 0.5 µg/mL (≈ 0.309 µM)
- MIC90 (Staphylococcus cohnii): 1 µg/mL (≈ 0.617 µM)
- MIC50 (Staphylococcus): 0.5 µg/mL (≈ 0.309 µM)
- MIC90 (Staphylococcus): 1 µg/mL (≈ 0.617 µM)
- MIC50 [12]: 0.5 µg/mL (≈ 0.309 µM)
- MIC90 [12]: 1 µg/mL (≈ 0.617 µM)
- MIC50 (Staphylococcus warneri [13]): 0.5 µg/mL (≈ 0.309 µM)
- MIC90 (Staphylococcus warneri [13]): 1 µg/mL (≈ 0.617 µM)
- MIC50 (Staphylococcus hominis [14]): 0.5 µg/mL (≈ 0.309 µM)
- MIC90 (Staphylococcus hominis [14]): 1 µg/mL (≈ 0.617 µM)
- MIC50 (Staphylococcus warneri [15]): 0.5 µg/mL (≈ 0.309 µM)
- MIC90 (Staphylococcus warneri [15]): 1 µg/mL (≈ 0.617 µM)
- MIC (Staphylococcus capitis [16]): > 1 µg/mL
- MIC50 (Enterococcus faecalis [17]): 1 µg/mL (≈ 0.617 µM)
